From publication PMC3561458 (Investigational new drugs, 2011)

Key:
[1] = tested on: CDK7; settings: cited from earlier work
[2] = tested on: CDK4; settings: cited from earlier work
[3] = tested on: CDK1; settings: cited from earlier work
[4] = tested on: CDK2; settings: cited from earlier work
[5] = tested on: patients; settings: intravenous; cited from earlier work
[6] = tested on: patients; settings: cited from earlier work
[7] = Plasma pharmacokinetics; assay type: in vivo, human; settings: across doses
In short: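 The test compound is given orally once daily for 7 days in 2-week cycles (S1). Plasma is sampled in cycle 1 on days 1, 2, 4, 7, 8 and 9, and in cycle 2 on days 1, 4 and 7. Cycle 1 day 1 is sampled from 30 min to 24 h after dosing and day 7 from 30 min to 96 h. Parent and metabolite are measured by validated LC-MS-MS, with calibration ranges of 0.00109–1.09 and 0.00105–1.05 μM respectively.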

[8] = Urinary excretion; assay type: in vivo, human; settings: patients at the RP2D in S1
In short: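 Urine is collected only from S1 patients dosed at the recommended phase II dose, with once-daily oral dosing for 7 days in 2-week cycles. Parent compound and metabolite in urine are measured by validated LC-MS-MS, with calibration ranges of 0.217–109 μM for the parent and 0.210–105 μM for the metabolite.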

[9] = tested on: patients; settings: cited from earlier work; remark: listed apart in the source

SMILES: CN1CC[C@H](c2c(O)cc(O)c3c(=O)cc(-c4ccccc4Cl)oc23)[C@H](O)C1 [flavopiridol, reference compound]
- inhibition of CDK7 [1]: demonstrated inhibition
- inhibition of CDK4 [2]: demonstrated inhibition
- inhibition of CDK1 [3]: demonstrated inhibition
- inhibition of CDK2 [4]: demonstrated inhibition
- clinical activity [5]: showed activity in some patients with non-Hodgkin’s lymphoma, renal, prostate, colon, and gastric carcinomas
- main side effects [5]: secretory diarrhea, a proinflammatory syndrome associated with hypotension, and hyperglycemia

SMILES: CCc1cnn2c(NCc3ccc[n+]([O-])c3)cc(N3CCCC[C@H]3CCO)nc12 [dinaciclib]
- toxicities [6]: myelotoxicity, GI toxicity, fatigue, skin rash and electrolytes inbalance, with no neurological toxicity

SMILES: CC[C@H](CO)Nc1nc(NCc2ccccc2)c2ncn(C(C)C)c2n1 [seliciclib]
- toxicities [6]: myelotoxicity, GI toxicity, fatigue, skin rash and electrolytes inbalance, with no neurological toxicity

SMILES: Nc1nc2cccc(-c3ccc(CN4CCS(=O)(=O)CC4)cc3)n2n1 [metabolite]
- AUC0-24 of the metabolite relative to parent compound [7]: approximately 30%
- Cmax of the metabolite relative to parent compound [7]: approximately 30%
- amount excreted in urine [8]: 13 % of dose

SMILES: Cc1ncc(-c2ccnc(Nc3ccc(S(C)(=O)=O)cc3)n2)n1C(C)C [AZD438]
- toxicities [6]: myelotoxicity, GI toxicity, fatigue, skin rash and electrolytes inbalance, with no neurological toxicity

SMILES: C[C@]12O[C@H](C[C@]1(O)CO)n1c3ccccc3c3c4c(c5c6ccccc6n2c5c31)CNC4=O [CEP-701]
- most frequently reported side effects [9]: predominantly GI-related (nausea, diarrhea, anorexia, constipation, and vomiting), and asthenia
- patients with stable disease for at least six months [9]: three
- patients with stable disease for more than three months [9]: Seven of 30
